# Biological target: Sodium/hydrogen exchanger (Oryctolagus cuniculus, UniProt P23791+P50482+P26432)
# Assay: Inhibition of 5-N-(ethyl isopropyl)-amiloride[EIPA]-sensitive Na+ uptake into acidified rabbit erythrocytes.
# Assay type: functional
# In short: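 Rabbit blood (heparinized) red cells, washed, acidified in pH 6.2 KCl buffer with ouabain, 10 min 37 °C; internal pH clamped with 200 μM DIDS and 1 mM acetazolamide, 30 min 37 °C. Uptake 5 min at 37 °C in pH 8.0 buffer with 10 mM NaCl plus ²²Na tracer, 1% DMSO. Triplicates; counts with 10 μM EIPA subtracted; IC50 by nonlinear fit.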
row,SMILES,IC50 [nM]
1,CCCSc1cc(C)c(C(=O)N=C(N)N)cc1S(C)(=O)=O,6.8
2,CS(=O)(=O)c1cc(C(=O)N=C(N)N)ccc1-n1cccn1,160
3,Cc1cc(-n2cccc2)c(S(C)(=O)=O)cc1C(=O)N=C(N)N [ENIPORIDE],8

# Other lines, results leading:
row,IC50 [nM],SMILES
1,140,CS(=O)(=O)c1cc(C(=O)N=C(N)N)ccc1C(F)(F)F
2,26,CC(C)c1ccc(C(=O)N=C(N)N)cc1S(C)(=O)=O [CARIPORIDE]
